Article PMC12272725 (Chemical Science, 2025)
Like-named read-outs stand apart in the source and are kept apart here.

How the values were obtained:
Format in all cases: cell-based, human
A549 cells [1] = system: A549 cells
Summary of the method: (§1)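 Human cells (A549 lung cancer, RPE-1 non-cancerous epithelial) were incubated with test compound for 4 h, the medium was replaced, and the cells were either irradiated or kept dark, then incubated a further 48 h. Viability was read by resazurin. Irradiation was 510 nm for 10 min (non-extended BODIPYs) or 645 nm (extended BODIPYs). IC50 was found dark and irradiated. […]. PPIX was the positive control.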

RPE-1 cells = system: RPE-1 cells
Summary of the method: as §1

A549 cells [2] = experiment: Intracellular total ROS generation, DCFH trap, A549 cells; settings: A549, 5 μM, 645 nm for 1 h
Summary of the method: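 A549 cells were loaded with the total-ROS trap dichlorodihydrofluorescein (DCFH) and test compound, then irradiated at 645 nm for 1 h at 37 °C. The trap's fluorescence gave intracellular ROS generation. DCFH alone was the control.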

[3] = read-out: IC50 upon 645 nm irradiation, 645 nm for 1 h (9.00 J/cm2)

IC50 (A549 cells [1]; [3]): 900 ± 30 nM
Structure (SMILES): C=CC1=C(C)c2cc3[nH]c(cc4nc(cc5[nH]c(cc1n2)c(C)c5CCC(=O)O)C(CCC(=O)O)=C4C)c(C)c3C=C [PPIX]
Phototoxicity index (A549 cells [1]; 510 nm for 10 min): 220 ± 30
Phototoxicity index (A549 cells [1]; 645 nm for 1 h): 111 ± 4
Phototoxicity index (RPE-1 cells; 510 nm for 10 min): 350 ± 120
Phototoxicity index (RPE-1 cells; 645 nm for 1 h): 360 ± 160
IC50 (RPE-1 cells; read-out: IC50 in the dark, dark, Table 3 (645 nm series)): > 100000 nM
IC50 (RPE-1 cells; read-out: IC50 upon 510 nm irradiation, 510 nm for 10 min (2.44 J/cm2)): 300 ± 100 nM
IC50 (RPE-1 cells; [3]): 300 ± 100 nM
Intracellular ROS generation (A549 cells [2]): elevated above control
